# Screening data: PubChem BioAssay, Johns Hopkins Ion Channel Center
# A selection: hits, their analogues and other compounds. The true share with any hit is near 2.3%.
# TRPC6 act – activates the mouse TRPC6 cation channel | Q61143 | HEK293-TRPC6 membrane potential dye fluorescence; active compounds read high | B-score at 10 µM | 310,000 compounds, 0.13% hits | AID 2550;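 active means B-score of the integrated fluorescence ratio above library mean plus 3 SD, and starting fluorescence ratio within library mean plus 5 SD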;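 further: higher score means more depolarization so channel activation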
# Target sequence (Q61143 whole entry, looked up): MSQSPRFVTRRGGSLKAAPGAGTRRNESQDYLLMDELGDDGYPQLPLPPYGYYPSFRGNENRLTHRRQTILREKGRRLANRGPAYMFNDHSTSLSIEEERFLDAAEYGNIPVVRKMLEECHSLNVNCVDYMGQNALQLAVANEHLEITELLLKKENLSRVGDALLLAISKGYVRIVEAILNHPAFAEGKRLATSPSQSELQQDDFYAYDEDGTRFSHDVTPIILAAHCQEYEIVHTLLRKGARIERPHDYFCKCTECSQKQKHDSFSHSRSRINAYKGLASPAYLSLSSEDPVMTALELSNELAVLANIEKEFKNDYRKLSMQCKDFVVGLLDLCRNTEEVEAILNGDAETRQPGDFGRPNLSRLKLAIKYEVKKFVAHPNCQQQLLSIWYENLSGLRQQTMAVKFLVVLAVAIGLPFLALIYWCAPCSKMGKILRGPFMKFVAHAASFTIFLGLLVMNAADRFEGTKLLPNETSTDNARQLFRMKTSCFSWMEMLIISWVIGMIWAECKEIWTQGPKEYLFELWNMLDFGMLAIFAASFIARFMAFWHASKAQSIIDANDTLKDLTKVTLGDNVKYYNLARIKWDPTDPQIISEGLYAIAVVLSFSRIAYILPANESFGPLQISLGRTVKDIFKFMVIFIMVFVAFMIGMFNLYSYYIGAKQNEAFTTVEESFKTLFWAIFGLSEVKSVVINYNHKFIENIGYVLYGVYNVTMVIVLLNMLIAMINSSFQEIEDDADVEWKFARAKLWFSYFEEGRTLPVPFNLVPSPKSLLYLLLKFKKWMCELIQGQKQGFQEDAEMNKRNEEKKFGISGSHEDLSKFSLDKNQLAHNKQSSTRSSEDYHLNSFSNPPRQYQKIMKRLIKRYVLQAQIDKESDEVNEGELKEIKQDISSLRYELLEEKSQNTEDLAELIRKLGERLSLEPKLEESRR
# TRPC6 inh – blocks the mouse TRPC6 cation channel | Q61143 | HEK293-TRPC6, membrane potential dye, ACh-evoked depolarization; active compounds read low | B-score at 10 µM | 310,000 compounds, 1.1% hits | AID 2553;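 active means B-score under library mean minus 3 SD, initial fluorescence not abnormally high, positive integrated signal ratio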;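 further: B-score derived from integrated fluorescence ratio over the kinetic read; more negative B-score means stronger inhibition of depolarization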
# TRPC4 block – blocks the mouse TRPC4 cation channel; B-score at 10 µM; Q9QUQ5; AID 2247; HEK293 TRPC4beta/mu-opioid, DAMGO-evoked Fluo4 calcium flux; active compounds read low; 300,000 compounds, 0.39% hits;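 active means B-score over 3 SD under the library average, no early fluorescence shift, positive overall ratio signal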
#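 Material: HEK293 cells with stable TRPC4beta plus mu-opioid receptor expression / Probe or stimulus: DAMGO in two steps, submaximal then maximal / Compound: single concentration per test compound / Technique: kinetic Fluo4 fluorescence imaging of calcium influx / Read-out: per-well B score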
# TRPC4 act – activators of mouse TRPC4 channel; B-score at 10 µM; 310,000 compounds, 0.49% hits; AID 2237; HEK293 TRPC4beta/mu-opioid, Fluo4 calcium fluorescence; active compounds read high;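 active means B-score above 5 SD of library B-scores, and initial fluorescence ratio not above library mean plus 5 SD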;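 further: positive B-score marks a calcium rise read as TRPC4 activation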
#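 system = HEK293 cells stably co-expressing mouse TRPC4beta and mu-opioid receptor | schedule = Fluo4 dye loading 45 min at room temperature, 110 s recording | measure = B-scored integrated calcium fluorescence ratio | signal = Fluo4 calcium-sensitive dye fluorescence, kinetic, 1 Hz baseline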
# TRPC4 potent – allosteric potentiators of mouse TRPC4 channel. Q9QUQ5. HEK293 TRPC4beta/mu-opioid, DAMGO EC20, Fluo-4 Ca2+ flux; active compounds read high. B-score at 10 µM. 310,000 compounds, 0.42% hits. AID 2227;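 active means B-score of calcium response area above 5 SD of library B-scores, with initial fluorescence ratio within 5 SD of library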;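 further: B-score of integrated fluorescence ratio over time as area under calcium response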
# TRPC4 sel inh 2 – mouse TRPC4 off-target activity of TRPC6 inhibitors, second screen; shares compounds with TRPC6 inh; HEK293 TRPC4/MOR, membrane potential dye fluorescence; channel activated by saturating DAMGO dose; inhibition, % at 10 µM; 920 compounds, 42% hits;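 active means compounds whose fluorescence signal differed from control wells by over 3 SD, either direction, in both duplicate plates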
# TRPC4 spec – mouse TRPC4 off-target activity of TRPC6 inhibitors | shares compounds with TRPC6 inh | HEK293 TRPC4/mu-opioid, membrane potential fluorescence | activity change, negative = inhibition, % at 10 µM | 920 compounds, 61% hits | AID 2777;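 active means rise or fall in signal beyond 3 SD of buffer-only wells in both replicate plates, either sign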;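 further: integrated kinetic ratio of fluorescence range over baseline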
# HEK293 MPD ctr 2-1 – second counter-screen for TRPC6 inhibitors: parental HEK293 cells; 920 compounds, 31% hits; signal change vs control, % at 10 µM; AID 2779; shares compounds with TRPC6 inh; parental HEK293 membrane potential dye fluorescence; maximal acetylcholine challenge after compound addition;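 active means membrane potential signal moving either way by over 3 SD of the maximum-effect control, in both duplicate plates, meaning non-specific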
# HEK293 MPD ctr-1 – checks TRPC6 inhibitor effects in parental HEK293 cells; AID 2780; shares compounds with TRPC6 inh; membrane potential signal change, % at 10 µM; parental HEK293 membrane potential dye fluorescence; 920 compounds, 60% hits;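 active means membrane potential signal shifting up or down by more than 3 SD of buffer-only wells, on both duplicate plates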
# HEK293 MPD ctr-2 – parental HEK293 nonspecific activity of TRPC6 modulators; shares compounds with TRPC6 inh; membrane potential dye fluorescence; membrane potential signal change, % at 10 µM; 2,400 compounds, 51% hits; AID 488924;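 active means membrane potential signal moves up or down beyond 5 SD from buffer-only wells, on both duplicate plates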
# HEK293 MPD ctr 2-2 – parental HEK293 nonspecific activity of TRPC6 modulators, second screen | inhibition, % at 10 µM | 2,400 compounds, 14% hits | shares compounds with TRPC6 inh | membrane potential dye fluorescence; after compound, maximal acetylcholine stimulation | AID 488926;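 active means membrane potential signal drops by more than 5 SD from the mean control signal, in both duplicate plates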;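 further: plate controls were acetylcholine ECmax control wells for no effect and buffer only wells for full effect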
# TRPC4 ctr mod – mouse TRPC4 off-target activity of TRPC6 modulators; HEK293 TRPC4/mu-opioid, membrane potential fluorescence; 2,400 compounds, 69% hits; shares compounds with TRPC6 inh; percent change from control (negative = decrease, positive = increase), % at 10 µM;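 active means membrane potential signal moved up or down beyond 5 SD of buffer control wells, in both duplicate plates, actives on both sides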;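 further: plate controls were assay buffer wells for no effect and DAMGO maximal-effect wells for full effect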
# TRPC4/MOR inh 2 – second selectivity test of TRPC6 modulators against mouse TRPC4; shares compounds with TRPC6 inh; HEK293 TRPC4/mu-opioid, membrane potential dye fluorescence; stimulated with maximal-effect DAMGO; inhibition, % at 10 µM; 2,400 compounds, 55% hits; AID 488928;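 active means drop in membrane potential signal beyond 5 SD of the control wells in both duplicate plates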;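 further: TRPC4 counter screen for TRPC6 hits run under conditions tuned for TRPC6 not TRPC4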
# TRPC6 block conf – confirmation of mouse TRPC6 inhibitors; shares compounds with TRPC6 inh; HEK293-TRPC6, membrane potential dye, ACh-evoked depolarization; inhibition, % at 10 µM; 3,300 compounds, 43% hits;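 active means fluorescence ratio falls more than 5 SD below the full-stimulation control mean, in both duplicate runs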;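 further: integrated fluorescence ratio of peak minus minimum over baseline after agonist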
# TRPC6 act conf – mouse TRPC6 activator confirmation; shares compounds with TRPC6 inh; HEK293-TRPC6 membrane potential dye fluorescence, FDSS; activation, % at 10 µM; 2,800 compounds, 11% hits;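 active means ratio signal rise beyond 5 SD above unstimulated control wells' mean, seen in both duplicate runs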;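 further: plate controls were buffer EC0 wells for no effect and acetylcholine ECmax response for full effect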
# * hit, by the source's call; i = inactive; · = no result given; + = active, no number.
SMILES,TRPC6 act,TRPC6 inh,TRPC4 block,TRPC4 act,TRPC4 potent,HEK293 MPD ctr-2,HEK293 MPD ctr 2-2,TRPC4 ctr mod,TRPC4/MOR inh 2,TRPC6 block conf,TRPC6 act conf,others
CCC(=O)c1ccc2c(c1)N(CCCN(C)C)c1ccccc1S2,i,-6.1*,i,i,i,-232%*,72%*,-38%*,81%*,70%*,i,
O=C1CC2(CCN(C(=O)c3ccc(F)c(F)c3)CC2)Oc2ccccc21,i,i,i,i,i,·,·,·,·,·,·,
O=C(c1cccn2c(=O)c3cc(Cl)ccc3nc12)N1CCN(Cc2ccc3c(c2)OCO3)CC1,i,-7.5*,i,i,i,·,·,·,·,i,i,TRPC4 sel inh 2=i;TRPC4 spec=i;HEK293 MPD ctr 2-1=i;HEK293 MPD ctr-1=i
Cc1ccc2nc(N=C(N)N)nc(C)c2c1,i,-9.4*,i,i,i,-196%*,i,-36%*,64%*,37%*,i,
COC(CNC(=O)C(=O)NCC1CCCN1S(=O)(=O)c1cccs1)OC (stereo unspecified),i,i,i,i,i,·,·,·,·,·,·,
CN1CCN(CC(=O)Nc2c(C(=O)c3ccccc3)oc3ccccc23)CC1,i,i,i,i,i,·,·,·,·,·,·,
Fc1ccccc1N1CCN(C(c2ccccn2)c2nnnn2C2CCCCC2)CC1 (stereo unspecified),i,i,i,i,i,·,·,·,·,·,·,
COc1ccc(CNC(=O)C/C(C)=N/NC(=O)COc2ccc(Br)cc2)cc1,i,i,i,i,i,·,·,·,·,·,·,
Cc1ccc(OCCCC(=O)Nc2nc3ccccc3[nH]2)cc1,i,-7*,i,i,i,i,i,i,i,i,i,
COc1ccc(CCn2c(=N)c(C(=O)NC3CCCC3)cc3c(=O)n4ccccc4nc32)cc1OC,i,-5.2*,i,i,i,-154%*,i,-33%*,52%*,42%*,i,
CCOc1cc(Cl)c(S(=O)(=O)NCCCn2ccnc2)cc1Cl,i,i,i,i,i,·,·,·,·,·,·,
O=C(CSc1nnc(NC(=O)c2ccc(F)cc2F)s1)NC1CCCC1,i,i,i,i,i,·,·,·,·,·,·,
O=C(NC1CCCC1)c1noc2c1CCCCC2,i,-8*,i,i,i,·,·,·,·,i,i,TRPC4 sel inh 2=i;TRPC4 spec=i;HEK293 MPD ctr 2-1=i;HEK293 MPD ctr-1=i
Cc1ccccc1OCC(=O)Nc1ccc(N2CCN(C)CC2)c(Cl)c1,i,i,i,i,i,·,·,·,·,·,·,
CC(=O)c1cc(CN2CCN(Cc3ccccc3)C(CCO)C2)cs1 (stereo unspecified),i,i,i,i,i,·,·,·,·,·,·,
Cc1cc(/C=C2\SC(=S)NC2=O)c(C)n1-c1ccc(O)cc1,27*,i,i,i,i,450%*,i,70%*,i,i,126%*,
Cn1cc(CN2CCCC(CO)(Cc3cccc(Cl)c3)C2)cn1 (stereo unspecified),i,i,i,i,i,·,·,·,·,·,·,
CCOC(=O)c1c(N)c2cc([N+](=O)[O-])ccc2n1C,i,i,i,i,i,·,·,·,·,·,·,
Cc1cc2nc(CS(=O)(=O)c3ccccc3)cc(=O)n2[nH]1,i,i,i,i,i,·,·,·,·,·,·,
Cc1cccn2c(=O)c3cc(C(=O)NCC4CCCO4)c(=N)n(C4CCCCC4)c3nc12 (stereo unspecified),i,i,i,i,i,·,·,·,·,·,·,
CCCN(CCC)CCCNC(=S)Nc1ccc2nc(N3CCCC3)cc(C)c2c1,i,-8*,i,i,i,·,·,·,·,i,i,TRPC4 sel inh 2=i;TRPC4 spec=-15%*;HEK293 MPD ctr 2-1=19%*;HEK293 MPD ctr-1=-166%*
Cc1ccc(-n2c(SCC(=O)N(C)C3CCS(=O)(=O)C3)nc3ccccc3c2=O)cc1 (stereo unspecified),i,i,i,i,i,·,·,·,·,·,·,
N#CC1=C(N)S[C@@H](C(=O)c2ccc(F)cc2)[C@@H]1c1cccs1,i,-6.5*,i,i,i,i,i,i,i,i,i,
COc1cccc(NC(=O)c2ccccc2Oc2ccccc2)c1,i,-5.3*,i,i,i,i,i,14%*,i,i,i,
O=C(Oc1ccc2c(c1)OCC2=O)c1ccccc1,i,-5.8*,i,i,i,i,i,i,i,i,·,
SMILES,TRPC6 act,TRPC6 inh,TRPC4 block,TRPC4 act,TRPC4 potent,HEK293 MPD ctr-2,HEK293 MPD ctr 2-2,TRPC4 ctr mod,TRPC4/MOR inh 2,TRPC6 block conf,TRPC6 act conf,others
COc1ccc(S(=O)(=O)N2CCC(N3CCN(Cc4ccccc4)CC3)CC2)cc1,i,-5.3*,i,i,i,134%*,i,18%*,32%*,44%*,·,
Nc1c2c(nc3ccn(Cc4ccccc4)c(=O)c13)CCC2,i,-7.5*,i,i,i,·,·,·,·,73%*,i,TRPC4 sel inh 2=72%*;TRPC4 spec=-22%*;HEK293 MPD ctr 2-1=-10%*;HEK293 MPD ctr-1=-353%*
Cn1c(=O)oc2cc(S(=O)(=O)NCc3ccc(F)cc3)ccc21,i,i,i,i,i,·,·,·,·,·,·,
CCOC(=O)N1CCC(Nc2c(NCCCN(CC)c3cccc(C)c3)c(=O)c2=O)CC1,i,i,i,i,i,·,·,·,·,·,·,
CCOC(=O)N1CCC(N(C(=O)Nc2ccc(Cl)c(Cl)c2)C(C)CC)CC1 (stereo unspecified),i,-6.4*,i,i,i,i,i,i,i,i,i,
C=CCc1cccc(OC)c1OCCOCCNCCO,i,i,i,i,i,·,·,·,·,·,·,
